Data from ChEMBL document CHEMBL1133667, “A structure-affinity relationship study on derivatives of N-[2-[4-(4-Chlorophenyl)piperazin-1-yl]ethyl]-3-methoxybenzamide, a high-affinity and selective D(4) receptor ligand” (J Med Chem, 2000).

Experiments:
[1] = target: T1, Adrenergic receptor alpha-1 (Rattus norvegicus) (UniProt P15823+P23944+P43140); test: Tested in vitro for %inhibition against alpha-1 adrenergic receptor; type: protein assay; conditions: concentration not given here
Summary of the method: (§1)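 Drug at 10^-5–10^-11 M, 50 min at 25 °C. Filtered on GF/B filters presoaked in 0.5% polyethylenimine. Nonspecific binding with 1 µM prazosin. Percentage inhibition of specific binding reported at the stated concentration.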

D(2) dopamine receptor [2] = target: T2, D(2) dopamine receptor (Homo sapiens, UniProt P14416); test: In vitro binding affinity at human Dopamine receptor D2 (long) by [3H]spiroperidol displacement.
D(4) dopamine receptor = target: T3, D(4) dopamine receptor (Homo sapiens, UniProt P21917); test: In vitro binding affinity at human Dopamine receptor D4.4 by [3H]YM-09151-2 displacement.
T3 sequence (P21917 whole entry): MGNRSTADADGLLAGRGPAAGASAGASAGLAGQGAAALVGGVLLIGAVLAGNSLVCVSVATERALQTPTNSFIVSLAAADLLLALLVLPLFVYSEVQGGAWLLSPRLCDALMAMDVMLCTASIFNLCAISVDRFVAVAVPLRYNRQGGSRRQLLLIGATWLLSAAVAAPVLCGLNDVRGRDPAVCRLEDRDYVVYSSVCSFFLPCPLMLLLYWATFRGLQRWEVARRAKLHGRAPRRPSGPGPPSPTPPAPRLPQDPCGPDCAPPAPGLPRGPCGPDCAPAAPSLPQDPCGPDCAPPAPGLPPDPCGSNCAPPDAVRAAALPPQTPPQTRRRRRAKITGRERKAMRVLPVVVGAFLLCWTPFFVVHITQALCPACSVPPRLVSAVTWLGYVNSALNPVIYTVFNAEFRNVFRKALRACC

[3] = target: T4, 5-hydroxytryptamine receptor 1A (Rattus norvegicus, UniProt P19327); test: In vitro binding affinity at 5-hydroxytryptamine receptor 1A receptor in rat hippocampal membranes by [3H]8-OH-DPAT displacement.; type: cell membranes, Hippocampus
T4 sequence (P19327 whole entry): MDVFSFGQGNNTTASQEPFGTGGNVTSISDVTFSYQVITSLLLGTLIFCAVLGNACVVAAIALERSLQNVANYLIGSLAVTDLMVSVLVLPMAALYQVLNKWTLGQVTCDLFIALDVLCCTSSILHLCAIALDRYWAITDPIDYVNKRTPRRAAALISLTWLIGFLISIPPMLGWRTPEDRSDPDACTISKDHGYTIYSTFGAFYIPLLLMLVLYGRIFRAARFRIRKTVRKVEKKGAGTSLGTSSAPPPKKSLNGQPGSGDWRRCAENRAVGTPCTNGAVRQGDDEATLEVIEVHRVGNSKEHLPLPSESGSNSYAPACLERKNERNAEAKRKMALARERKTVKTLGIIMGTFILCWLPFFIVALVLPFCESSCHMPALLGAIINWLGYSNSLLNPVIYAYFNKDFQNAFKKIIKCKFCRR

[4] = target: T5, Adrenergic receptor alpha-1 (Rattus norvegicus, UniProt P15823+P23944+P43140); test: In vitro binding affinity towards alpha-1 adrenergic receptor by using [3H]prazosin in rat brain cortex membranes.; type: cell membranes
T5 sequence (P15823 whole entry): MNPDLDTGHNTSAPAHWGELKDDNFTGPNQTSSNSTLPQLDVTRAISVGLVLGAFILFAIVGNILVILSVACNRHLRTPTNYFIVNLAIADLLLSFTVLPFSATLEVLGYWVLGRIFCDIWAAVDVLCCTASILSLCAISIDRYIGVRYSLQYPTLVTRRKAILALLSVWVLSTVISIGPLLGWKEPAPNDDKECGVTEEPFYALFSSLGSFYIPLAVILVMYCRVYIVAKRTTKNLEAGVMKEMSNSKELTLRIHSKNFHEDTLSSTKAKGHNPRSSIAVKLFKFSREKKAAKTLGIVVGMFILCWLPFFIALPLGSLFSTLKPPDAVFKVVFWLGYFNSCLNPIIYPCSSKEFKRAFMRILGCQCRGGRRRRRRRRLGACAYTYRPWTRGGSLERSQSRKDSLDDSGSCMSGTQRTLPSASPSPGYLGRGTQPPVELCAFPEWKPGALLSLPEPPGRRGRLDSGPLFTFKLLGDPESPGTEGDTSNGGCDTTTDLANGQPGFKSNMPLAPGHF
T5 sequence (P23944 whole entry): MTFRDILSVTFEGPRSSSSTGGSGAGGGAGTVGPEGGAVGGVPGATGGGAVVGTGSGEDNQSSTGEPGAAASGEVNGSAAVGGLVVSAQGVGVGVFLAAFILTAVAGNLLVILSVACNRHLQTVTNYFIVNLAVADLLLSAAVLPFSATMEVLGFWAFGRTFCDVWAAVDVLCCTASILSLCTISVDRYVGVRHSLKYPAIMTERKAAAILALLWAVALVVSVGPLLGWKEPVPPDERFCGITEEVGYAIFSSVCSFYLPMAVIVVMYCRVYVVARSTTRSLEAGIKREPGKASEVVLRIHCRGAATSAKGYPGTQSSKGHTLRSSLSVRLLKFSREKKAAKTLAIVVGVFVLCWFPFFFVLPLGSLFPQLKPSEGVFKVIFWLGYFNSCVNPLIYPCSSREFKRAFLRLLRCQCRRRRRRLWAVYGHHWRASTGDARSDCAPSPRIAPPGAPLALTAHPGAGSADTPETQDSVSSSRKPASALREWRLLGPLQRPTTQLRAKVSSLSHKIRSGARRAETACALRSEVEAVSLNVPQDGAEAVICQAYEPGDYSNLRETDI
T5 sequence (P43140 whole entry): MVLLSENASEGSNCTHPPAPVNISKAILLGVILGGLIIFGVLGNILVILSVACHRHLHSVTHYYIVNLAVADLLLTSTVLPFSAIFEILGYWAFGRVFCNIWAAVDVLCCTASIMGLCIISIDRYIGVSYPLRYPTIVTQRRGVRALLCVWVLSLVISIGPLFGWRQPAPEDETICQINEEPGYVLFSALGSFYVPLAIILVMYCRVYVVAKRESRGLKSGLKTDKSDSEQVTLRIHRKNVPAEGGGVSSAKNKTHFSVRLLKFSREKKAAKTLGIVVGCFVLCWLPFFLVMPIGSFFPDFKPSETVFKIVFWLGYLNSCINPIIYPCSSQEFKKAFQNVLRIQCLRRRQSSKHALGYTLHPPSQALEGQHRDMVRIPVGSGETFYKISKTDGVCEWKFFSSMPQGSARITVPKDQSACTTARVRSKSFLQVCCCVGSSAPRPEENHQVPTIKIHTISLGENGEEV

[5] = target: T1, Adrenergic receptor alpha-1 (Rattus norvegicus); test: (§2) Tested in vitro for % inhibition against alpha-1 adrenergic receptor; type: protein assay; set-up: concentration or dose not given beside the values; conditions: concentration not given here; summary of the method: as §1
D(2) dopamine receptor [6] = target: T2, D(2) dopamine receptor; test: In vitro binding affinity towards human Dopamine receptor D2L, using [3H]spiroperidol radioligand in Sf9 baculovirus expression.
[7] = target: T1, Adrenergic receptor alpha-1 (Rattus norvegicus); test: as §2; type: protein assay; conditions: concentration not given here; summary of the method: as §1
[8] = target: T6, 5-hydroxytryptamine receptor 1A (Rattus norvegicus) (UniProt P19327); test: Tested in vitro for % inhibition against (serotonin)5-HT 1A receptor.; conditions: concentration not given here
T6 sequence (whole entry): T4 sequence (P19327 whole entry)

T2 sequence (P14416 whole entry): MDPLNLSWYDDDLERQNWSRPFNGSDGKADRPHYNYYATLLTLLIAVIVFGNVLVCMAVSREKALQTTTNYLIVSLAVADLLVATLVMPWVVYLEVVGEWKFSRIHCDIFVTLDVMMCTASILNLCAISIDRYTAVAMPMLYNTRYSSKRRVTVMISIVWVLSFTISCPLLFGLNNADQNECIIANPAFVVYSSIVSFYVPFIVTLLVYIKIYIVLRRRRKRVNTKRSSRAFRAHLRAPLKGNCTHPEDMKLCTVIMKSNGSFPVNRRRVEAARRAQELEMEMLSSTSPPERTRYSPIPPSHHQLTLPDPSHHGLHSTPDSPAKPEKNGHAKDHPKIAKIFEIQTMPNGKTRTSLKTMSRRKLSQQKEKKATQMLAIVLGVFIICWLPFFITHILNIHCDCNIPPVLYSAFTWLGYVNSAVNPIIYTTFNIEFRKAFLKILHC

Structure (SMILES) | inhibition [1] [%] | Ki (D(2) dopamine receptor [2]) [nM] | Ki (D(4) dopamine receptor) [nM] | Ki [3] [nM] | Ki [4] [nM] | inhibition [5] [%] | Ki (D(2) dopamine receptor [6]) [nM] | inhibition [7] [%] | inhibition [8] [%]
COc1cccc(CCCCN2CCN(c3ccc(Cl)cc3)CC2)c1 | 25 | 2740 | 204 | 514 | > 850 | – | – | – | –
COc1cccc(C(=O)CCCCCN2CCN(c3ccc(Cl)cc3)CC2)c1 | – | > 850 | 280 | 45 | 678 | – | – | – | –
COc1ccc2c(c1)C(CCCN1CCN(c3ccc(Cl)cc3)CC1)CCC2 (stereo unspecified) | – | 980 | 391 | 708 | > 850 | 19 | – | – | –
COc1cccc(NC(=O)CCN2CCN(c3ccc(Cl)cc3)CC2)c1 | – | 282 | 42 | 859 | 303 | – | – | – | –
COc1cccc2c1CCN(CCN1CCN(c3ccc(Cl)cc3)CC1)C2=O | – | – | 42 | 451 | 631 | – | 3170 | – | –
COc1cccc2c1CCCC2CCCN1CCN(c2ccc(Cl)cc2)CC1 (stereo unspecified) | – | 3400 | 416 | 105 | > 850 | 34 | – | – | –
COc1ccc2c(c1)C(=O)N(CCN1CCN(c3ccc(Cl)cc3)CC1)CC2 | – | 3960 | 141 | 11 | > 850 | 33 | – | – | –
COc1ccc2c(c1)C(NCCN1CCN(c3ccc(Cl)cc3)CC1)CCC2 (stereo unspecified) | – | 262 | 46 | > 850 | > 850 | 37 | – | – | –
COc1cccc(C(=O)N(C)CCN2CCN(c3ccc(Cl)cc3)CC2)c1 | – | > 850 | 180 | > 850 | > 850 | – | – | 22 | 18
COc1cccc(CNCCN2CCN(c3ccc(Cl)cc3)CC2)c1 | – | 5000 | 23 | > 850 | > 850 | 12 | – | – | –
COc1cccc(C(=O)CCCN2CCN(c3ccc(Cl)cc3)CC2)c1 | – | 2550 | 4 | 183 | 908 | – | – | – | –
COc1cccc(C(=O)CCCCN2CCN(c3ccc(Cl)cc3)CC2)c1 | – | > 850 | 21 | 37 | 146 | – | – | – | –
COc1cccc2c1CCCC2NCCN1CCN(c2ccc(Cl)cc2)CC1.Cl.Cl (stereo unspecified) | – | 3180 | 32 | 821 | > 850 | 27 | – | – | –
